Test results from ChEMBL document CHEMBL1144694, “Identification of 4-(4-aminopiperidin-1-yl)-7H-pyrrolo[2,3-d]pyrimidines as selective inhibitors of protein kinase B through fragment elaboration” (J Med Chem, 2008).

Key:
[1] = Inhibition of recombinant catalytic subunit PKA by radiometric filter binding assay
[2] = target: RAC-beta serine/threonine-protein kinase (Homo sapiens, UniProt P31751); assay: Inhibition of PKBbeta recombinant by radiometric filter binding assay
[3] = Growth inhibition of human PC3M cells by SRB assay; assay type: functional, cell-based; conditions: PC-3M
[4] = Growth inhibition of human U87MG cells by SRB assay; assay type: functional, cell-based, U-87MG ATCC; conditions: U-87 MG
[5] = Selectivity for PKBbeta over PKA
[6] = Oral bioavailability in BALB/c mouse at 25 mg/kg; assay type: ADME, organism-based; conditions: in vivo
[7] = Tmax in BALB/c mouse at 25 mg/kg, po; assay type: ADME, organism-based; parameters: dose 25 mg/kg, route oral; conditions: in vivo
Summary of the method: (§1)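 Female BALB/c mice dosed at 25 mg kg^-1 intravenously or orally, compound in 10% DMSO 0.1% Tween-20 in saline. Plasma concentrations measured over time to derive T1/2, Tmax, Cmax, AUC, Vss and plasma clearance.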

Mus musculus [8] = assay: Volume of distribution at steady state in BALB/c mouse at 25 mg/kg, iv; assay type: ADME, organism-based; parameters: dose 25 mg/kg, route intravenous; conditions: in vivo; summary of the method: as §1
[9] = Cmax in BALB/c mouse at 25 mg/kg, po; assay type: ADME, organism-based; parameters: dose 25 mg/kg, route oral; conditions: in vivo; summary of the method: as §1
[10] = Metabolic stability in BALB/c mouse liver microsomes at 10 uM after 30 mins; assay type: ADME, Microsome; conditions: read-out: Stability
Summary of the method: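 Incubated at 10 µM for 30 min in mouse liver microsomes competent for phase I and phase II metabolism. Parent remaining quantified by LC-MS/MS, with metabolite identification.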

[11] = AUC in BALB/c mouse at 25 mg/kg, iv; assay type: ADME, organism-based; parameters: dose 25 mg/kg, route intravenous; conditions: plasma; summary of the method: as §1
Plasma = assay: Drug level in BALB/c mouse plasma at 25 mg/kg, po; assay type: ADME, organism-based; parameters: dose 25 mg/kg, route oral; conditions: in vivo; summary of the method: as §1
[12] = Half life in BALB/c mouse at 25 mg/kg, po; assay type: ADME, organism-based; parameters: dose 25 mg/kg, route oral; conditions: in vivo; summary of the method: as §1
[13] = Tmax in BALB/c mouse at 25 mg/kg, iv; assay type: ADME, organism-based; parameters: dose 25 mg/kg, route intravenous; conditions: in vivo; summary of the method: as §1
Mus musculus [14] = assay: Half life in BALB/c mouse at 25 mg/kg, iv; assay type: ADME, organism-based; parameters: dose 25 mg/kg, route intravenous; conditions: in vivo; summary of the method: as §1
Mus musculus [15] = assay: Clearance in BALB/c mouse plasma at 25 mg/kg, iv; assay type: ADME, organism-based; parameters: dose 25 mg/kg, route intravenous; conditions: in vivo; summary of the method: as §1
[16] = Cmax in BALB/c mouse at 25 mg/kg, iv; assay type: ADME, organism-based; parameters: dose 25 mg/kg, route intravenous; conditions: in vivo; summary of the method: as §1
[17] = Metabolic stability in human liver microsomes at 10 uM after 30 mins; assay type: ADME, Microsome; conditions: read-out: Stability
Summary of the method: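 Human liver microsomes with cofactors for phase I metabolism, compound at 10 µM for 30 min. Percent parent remaining measured by LC-MS/MS.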

[18] = target: T1, Ribosomal protein S6 kinase beta-1 (Homo sapiens, UniProt P23443); assay: Inhibition of p70S6K by radiometric filter binding assay
Summary of the method: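 IC50 for p70S6K kinase activity measured in a radiometric filter binding assay.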
Target sequence in this assay (P23443 whole entry): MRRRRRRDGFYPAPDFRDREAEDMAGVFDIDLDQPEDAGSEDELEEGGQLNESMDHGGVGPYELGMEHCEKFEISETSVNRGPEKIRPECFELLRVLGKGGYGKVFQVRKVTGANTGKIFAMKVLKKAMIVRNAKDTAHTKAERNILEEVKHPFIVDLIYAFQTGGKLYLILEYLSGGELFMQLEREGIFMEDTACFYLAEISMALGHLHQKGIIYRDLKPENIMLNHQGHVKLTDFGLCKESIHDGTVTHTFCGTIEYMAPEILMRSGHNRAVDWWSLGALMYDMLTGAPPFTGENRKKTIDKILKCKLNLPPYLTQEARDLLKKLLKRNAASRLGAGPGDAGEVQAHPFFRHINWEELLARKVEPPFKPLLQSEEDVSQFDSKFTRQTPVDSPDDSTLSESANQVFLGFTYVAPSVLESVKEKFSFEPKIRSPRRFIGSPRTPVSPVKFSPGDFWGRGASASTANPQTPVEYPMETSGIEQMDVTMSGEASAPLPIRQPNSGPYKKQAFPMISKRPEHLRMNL

[19] = AUC in BALB/c mouse at 25 mg/kg, po; assay type: ADME, organism-based; parameters: dose 25 mg/kg, route oral; conditions: plasma; summary of the method: as §1
[20] = target: Serine/threonine-protein kinase Chk2 (Homo sapiens) (UniProt O96017); assay: Inhibition of CHK2 at 1 uM
Summary of the method: (§2)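 Screen against a panel of 21 kinases, percent inhibition at 1 µM compound.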

[21] = target: T1, Ribosomal protein S6 kinase beta-1; assay: Inhibition of p70S6K at 1 uM; summary of the method: as §2
Target sequence in this assay (P23443 whole entry, looked up): as the sequence (P23443 whole entry) above

[22] = Inhibition of PKC at 1 uM; summary of the method: as §2
[23] = target: T2, Serine/threonine-protein kinase Chk1 (Homo sapiens) (UniProt O14757); assay: Inhibition of CHK1 at 1 uM; summary of the method: as §2
T2 sequence (whole entry): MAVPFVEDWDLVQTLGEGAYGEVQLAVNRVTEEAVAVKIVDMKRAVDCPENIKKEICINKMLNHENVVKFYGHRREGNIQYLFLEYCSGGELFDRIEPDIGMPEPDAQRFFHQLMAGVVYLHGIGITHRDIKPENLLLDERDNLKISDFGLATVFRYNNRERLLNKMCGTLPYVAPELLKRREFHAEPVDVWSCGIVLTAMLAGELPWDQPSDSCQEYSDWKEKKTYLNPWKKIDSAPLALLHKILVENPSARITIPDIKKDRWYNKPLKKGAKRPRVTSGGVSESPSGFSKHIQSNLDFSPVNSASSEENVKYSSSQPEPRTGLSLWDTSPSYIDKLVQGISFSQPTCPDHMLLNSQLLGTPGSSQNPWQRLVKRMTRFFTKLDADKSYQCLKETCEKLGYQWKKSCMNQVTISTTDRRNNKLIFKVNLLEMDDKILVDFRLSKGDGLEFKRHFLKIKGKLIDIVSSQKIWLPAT

[24] = target: Receptor-type tyrosine-protein kinase FLT3 (Homo sapiens) (UniProt P36888); assay: Inhibition of FLT3 at 1 uM; summary of the method: as §2
[25] = target: Ribosomal protein S6 kinase alpha-2 (Homo sapiens) (UniProt Q15349); assay: Inhibition of RSK2 at 1 uM; summary of the method: as §2
[26] = target: Rho-associated protein kinase 2 (Homo sapiens) (UniProt O75116); assay: Inhibition of ROCK2 at 1 uM; summary of the method: as §2
[27] = target: Proto-oncogene tyrosine-protein kinase Src (Homo sapiens) (UniProt P12931); assay: Inhibition of SRC at 1 uM; summary of the method: as §2
Sequence of Proto-oncogene tyrosine-protein kinase Src (Homo sapiens) (P12931 2-536 limits assumed): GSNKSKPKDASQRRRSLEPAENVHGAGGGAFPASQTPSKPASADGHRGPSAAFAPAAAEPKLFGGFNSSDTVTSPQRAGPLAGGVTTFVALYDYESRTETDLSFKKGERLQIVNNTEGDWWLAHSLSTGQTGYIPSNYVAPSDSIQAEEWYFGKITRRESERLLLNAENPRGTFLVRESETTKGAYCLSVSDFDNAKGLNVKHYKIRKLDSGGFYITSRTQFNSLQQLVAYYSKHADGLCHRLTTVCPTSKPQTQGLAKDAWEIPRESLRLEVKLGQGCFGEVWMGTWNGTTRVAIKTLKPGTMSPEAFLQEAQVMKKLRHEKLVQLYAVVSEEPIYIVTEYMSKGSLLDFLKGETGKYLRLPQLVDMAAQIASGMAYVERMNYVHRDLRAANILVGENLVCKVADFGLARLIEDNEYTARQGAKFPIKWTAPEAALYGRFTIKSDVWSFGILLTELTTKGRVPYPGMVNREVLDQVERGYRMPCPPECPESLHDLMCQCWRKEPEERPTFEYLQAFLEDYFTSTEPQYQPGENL

Sequence of RAC-beta serine/threonine-protein kinase (P31751 whole entry): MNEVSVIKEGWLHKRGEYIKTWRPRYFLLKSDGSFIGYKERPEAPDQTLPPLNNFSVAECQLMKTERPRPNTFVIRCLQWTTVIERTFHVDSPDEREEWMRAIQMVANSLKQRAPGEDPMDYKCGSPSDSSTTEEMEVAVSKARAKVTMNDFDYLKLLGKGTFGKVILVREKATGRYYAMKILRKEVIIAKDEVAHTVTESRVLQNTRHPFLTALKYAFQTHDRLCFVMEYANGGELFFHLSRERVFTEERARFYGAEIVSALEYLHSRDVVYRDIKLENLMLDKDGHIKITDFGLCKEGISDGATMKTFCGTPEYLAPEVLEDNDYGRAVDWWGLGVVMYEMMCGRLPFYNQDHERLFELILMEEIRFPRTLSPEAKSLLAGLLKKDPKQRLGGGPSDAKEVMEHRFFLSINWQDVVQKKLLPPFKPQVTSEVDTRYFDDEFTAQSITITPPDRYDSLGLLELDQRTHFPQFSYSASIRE
Sequence of Serine/threonine-protein kinase Chk2 (Homo sapiens) (O96017 whole entry): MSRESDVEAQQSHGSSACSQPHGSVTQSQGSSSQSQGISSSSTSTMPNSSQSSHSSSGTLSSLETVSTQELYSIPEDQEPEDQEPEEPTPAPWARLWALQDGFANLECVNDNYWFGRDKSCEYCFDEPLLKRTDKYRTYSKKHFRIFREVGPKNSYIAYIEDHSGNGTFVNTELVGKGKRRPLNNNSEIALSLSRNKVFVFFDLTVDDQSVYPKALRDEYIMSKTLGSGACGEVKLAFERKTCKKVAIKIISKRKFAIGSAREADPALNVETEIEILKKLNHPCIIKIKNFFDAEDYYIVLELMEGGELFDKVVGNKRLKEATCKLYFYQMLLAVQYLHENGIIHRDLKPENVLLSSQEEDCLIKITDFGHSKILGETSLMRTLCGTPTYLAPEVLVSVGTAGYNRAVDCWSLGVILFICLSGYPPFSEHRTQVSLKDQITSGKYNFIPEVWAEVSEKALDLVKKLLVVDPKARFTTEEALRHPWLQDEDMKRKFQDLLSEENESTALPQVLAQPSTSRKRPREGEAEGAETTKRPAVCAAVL
Sequence of Receptor-type tyrosine-protein kinase FLT3 (Homo sapiens) (P36888 whole entry): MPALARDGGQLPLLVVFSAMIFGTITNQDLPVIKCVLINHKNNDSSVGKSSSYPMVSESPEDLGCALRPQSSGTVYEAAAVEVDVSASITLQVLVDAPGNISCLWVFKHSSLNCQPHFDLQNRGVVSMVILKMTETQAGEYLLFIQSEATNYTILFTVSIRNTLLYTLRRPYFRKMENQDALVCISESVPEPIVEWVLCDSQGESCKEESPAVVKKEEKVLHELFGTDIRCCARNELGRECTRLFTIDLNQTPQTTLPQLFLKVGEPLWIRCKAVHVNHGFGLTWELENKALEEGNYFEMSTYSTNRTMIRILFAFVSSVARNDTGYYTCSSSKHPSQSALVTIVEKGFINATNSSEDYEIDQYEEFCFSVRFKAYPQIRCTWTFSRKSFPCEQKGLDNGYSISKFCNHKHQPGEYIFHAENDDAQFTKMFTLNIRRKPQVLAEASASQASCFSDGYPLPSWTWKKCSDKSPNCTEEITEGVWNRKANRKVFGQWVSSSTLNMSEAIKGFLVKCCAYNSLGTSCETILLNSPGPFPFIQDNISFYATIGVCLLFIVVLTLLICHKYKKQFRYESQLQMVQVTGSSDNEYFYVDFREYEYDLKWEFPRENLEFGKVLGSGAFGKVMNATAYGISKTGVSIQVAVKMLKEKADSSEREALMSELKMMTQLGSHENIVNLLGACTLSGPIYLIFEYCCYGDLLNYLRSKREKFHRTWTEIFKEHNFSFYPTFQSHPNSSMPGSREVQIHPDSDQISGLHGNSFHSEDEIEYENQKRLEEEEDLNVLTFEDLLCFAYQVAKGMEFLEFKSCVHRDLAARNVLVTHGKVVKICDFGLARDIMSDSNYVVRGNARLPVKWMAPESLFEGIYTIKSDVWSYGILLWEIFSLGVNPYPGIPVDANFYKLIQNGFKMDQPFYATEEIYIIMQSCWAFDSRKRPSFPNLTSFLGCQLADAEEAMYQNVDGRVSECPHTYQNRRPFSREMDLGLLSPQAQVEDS
Sequence of Rho-associated protein kinase 2 (Homo sapiens) (O75116 whole entry, looked up): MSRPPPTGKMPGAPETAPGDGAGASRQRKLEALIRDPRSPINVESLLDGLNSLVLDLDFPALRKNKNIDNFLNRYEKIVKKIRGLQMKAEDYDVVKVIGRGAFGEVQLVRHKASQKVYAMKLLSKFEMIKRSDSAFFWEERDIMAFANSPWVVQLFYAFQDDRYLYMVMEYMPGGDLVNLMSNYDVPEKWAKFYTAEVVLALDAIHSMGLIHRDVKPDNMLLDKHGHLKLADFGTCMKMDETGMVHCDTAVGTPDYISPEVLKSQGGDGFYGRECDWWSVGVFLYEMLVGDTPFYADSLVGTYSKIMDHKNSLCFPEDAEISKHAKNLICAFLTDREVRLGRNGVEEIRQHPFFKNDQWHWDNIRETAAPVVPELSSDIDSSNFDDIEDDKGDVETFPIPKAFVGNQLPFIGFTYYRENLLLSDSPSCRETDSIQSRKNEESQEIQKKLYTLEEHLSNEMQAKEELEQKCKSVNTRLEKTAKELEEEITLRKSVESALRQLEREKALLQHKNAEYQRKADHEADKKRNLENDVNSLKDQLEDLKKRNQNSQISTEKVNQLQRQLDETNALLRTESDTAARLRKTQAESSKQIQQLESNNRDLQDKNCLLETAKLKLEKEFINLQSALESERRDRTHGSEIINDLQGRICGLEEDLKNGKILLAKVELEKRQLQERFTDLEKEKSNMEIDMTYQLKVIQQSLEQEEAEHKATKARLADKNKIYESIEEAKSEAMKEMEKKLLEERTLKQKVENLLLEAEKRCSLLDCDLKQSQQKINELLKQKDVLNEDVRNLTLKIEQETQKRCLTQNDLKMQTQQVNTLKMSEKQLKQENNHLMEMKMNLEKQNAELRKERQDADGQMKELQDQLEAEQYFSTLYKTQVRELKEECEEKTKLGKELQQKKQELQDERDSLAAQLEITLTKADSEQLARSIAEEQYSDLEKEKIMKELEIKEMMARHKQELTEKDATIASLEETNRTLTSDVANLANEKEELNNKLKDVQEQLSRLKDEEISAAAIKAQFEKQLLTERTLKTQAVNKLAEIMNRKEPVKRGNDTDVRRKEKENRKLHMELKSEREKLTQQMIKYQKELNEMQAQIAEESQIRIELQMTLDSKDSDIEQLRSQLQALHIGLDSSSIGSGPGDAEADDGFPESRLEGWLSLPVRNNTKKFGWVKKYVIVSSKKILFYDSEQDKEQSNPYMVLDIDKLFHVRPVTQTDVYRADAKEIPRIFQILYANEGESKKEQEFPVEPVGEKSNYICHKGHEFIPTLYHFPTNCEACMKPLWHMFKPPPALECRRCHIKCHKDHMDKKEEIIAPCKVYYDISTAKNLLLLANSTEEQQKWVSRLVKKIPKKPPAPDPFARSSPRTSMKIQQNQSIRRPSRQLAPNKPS

SMILES | IC50 [1] [nM] | IC50 [2] [nM] | IC50 [3] [nM] | also measured
NC1(c2ccc(Cl)cc2)CCN(c2ncnc3[nH]cnc23)CC1 | 23 | 7 | > 50000 | –
NCC1CCN(c2ncnc3[nH]ncc23)CC1 | 2400 | 920 | > 50000 | –
NCC1(c2ccc(Cl)cc2)CCN(c2ccnc3[nH]ccc23)CC1 | 3 | 25 | 16000 | –
c1nc(N2CCCCC2)c2nc[nH]c2n1 | – | 59000 | – | –
NC1CCN(c2ncnc3[nH]ncc23)CC1 | 7300 | 830 | 38000 | –
NC(c1ccc(Cl)cc1)C1CCN(c2ncnc3[nH]ccc23)CC1 (stereo not given) | 54 | 25 | 7400 | IC50 [4]: 6000 nM
NC1CCN(c2ccnc3[nH]ccc23)CC1 | 1930 | 880 | 31000 | –
NCC1CCN(c2ncnc3[nH]cnc23)CC1 | 890 | 290 | > 50000 | –
NC(=O)C1CCN(c2ncnc3[nH]cnc23)CC1 | – | 41000 | – | –
NC1CCN(c2ncnc3[nH]ccc23)CC1 | 1550 | 180 | 48000 | –
NC1(Cc2ccc(Cl)cc2)CCN(c2ncnc3[nH]cnc23)CC1 | 286 | 25 | > 50000 | Selectivity ratio [5]: 11
NCC1CCN(c2ncnc3[nH]ccc23)CC1 | 460 | 770 | 32000 | –
NCC1(Cc2ccc(Cl)cc2)CCN(c2ncnc3[nH]ccc23)CC1 | 9 | 5 | 15000 | IC50 [4]: 4300 nM
NCC1(Cc2ccc(Cl)cc2)CCN(c2ncnc3[nH]cnc23)CC1 | 7 | 3 | 20000 | –
NC(c1ccc(Cl)cc1)C1CCN(c2ccnc3[nH]ccc23)CC1 (stereo not given) | 3 | 12 | 5300 | IC50 [4]: 3500 nM
NC1(Cc2ccc(Cl)cc2)CCN(c2ncnc3[nH]ccc23)CC1 | – | – | 12000 | bioavailability [6]: 8.5%; Tmax [7]: 30 min; Vdss (Mus musculus [8]): 0.25 L; Cmax [9]: 432 nM; remaining at 0.5 h, 10 µM [10]: 87%; AUC [11]: 4.62 µM·h; concentration (Plasma): 432 nM; half-life [12]: 34.2 min; Tmax [13]: 4.98 min; IC50 [4]: 5000 nM; t1/2 (Mus musculus [14]): 57 min; clearance (Mus musculus [15]): 0.325 L/h; Cmax [16]: 6360 nM; remaining at 0.5 h, 10 µM [17]: 79%; IC50 [18]: 120 nM; AUC [19]: 0.392 µM·h
NC1(c2ccc(Cl)cc2)CCN(c2ncnc3[nH]ccc23)CC1 | 15 | 7 | 8000 | IC50 [4]: 4700 nM
NCC1(c2ccc(Cl)cc2)CCN(c2ncnc3[nH]ccc23)CC1 | 5 | 8 | 1000 | inhibition [20]: > 60%; inhibition [21]: > 60%; inhibition [22]: > 60%; inhibition [23]: > 60%; IC50 [4]: 520 nM; inhibition [24]: > 60%; inhibition [25]: > 60%; inhibition [26]: > 60%; inhibition [27]: > 60%
NCC1(c2ccc(Cl)cc2)CCN(c2ncnc3[nH]cnc23)CC1 | 3 | 16 | 5700 | –
NC(c1ccccc1)C1CCN(c2ncnc3[nH]ccc23)CC1 (stereo not given) | 726 | 246 | 38000 | –
NC(c1ccc(Cl)cc1)C1CCN(c2ncnc3[nH]cnc23)CC1 (stereo not given) | 27 | 71 | 23000 | –
Cc1nc2ncnc(N3CCC(N)CC3)c2[nH]1 | – | 110000 | – | –
O=S(=O)(NCCNC/C=C/c1ccc(Br)cc1)c1cccc2cnccc12 | 5300 | – | 18000 | –
